SIRT5 inh = inhibitors of human sirtuin-5 desuccinylase. inhibition, % at 15 µM. AID 652115. hit rate 1.1% among 330,000. Purified SirT5, succinyl-peptide AMC, trypsin-coupled fluorescence; in the data active = inhibition above about 15%
CaV13 ICDI inh = Primary screen for inhibitors of IQ motif and Ca2+-dependent inactivation inhibitor domain binding in CACNA1D, Förster resonance energy transfer in living cells, …. HEK cells, CFP/YFP FRET ICDI-IQ, plate reader, 10 min; percent FRET-ratio fall versus neutral wells. inhibition, % at 12.3 µM. hit rate 0.098% among 340,000. AID 743397;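 active = mean replicate inhibition of at least 30% and at least 1% of replicates passing that level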
AF4-AF9 inh = MLL-AF4/AF9 protein interaction inhibition. P42568. AlphaScreen, biotin-AF4 peptide binding to FLAG-AF9. inhibition, % at 10 µM. hit rate 0.47% among 350,000. AID 651704;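 active = every replicate reaching a set inhibition limit, whatever the replicate mean, cut at about 25% in these data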
Target sequence (P42568 whole entry, looked up): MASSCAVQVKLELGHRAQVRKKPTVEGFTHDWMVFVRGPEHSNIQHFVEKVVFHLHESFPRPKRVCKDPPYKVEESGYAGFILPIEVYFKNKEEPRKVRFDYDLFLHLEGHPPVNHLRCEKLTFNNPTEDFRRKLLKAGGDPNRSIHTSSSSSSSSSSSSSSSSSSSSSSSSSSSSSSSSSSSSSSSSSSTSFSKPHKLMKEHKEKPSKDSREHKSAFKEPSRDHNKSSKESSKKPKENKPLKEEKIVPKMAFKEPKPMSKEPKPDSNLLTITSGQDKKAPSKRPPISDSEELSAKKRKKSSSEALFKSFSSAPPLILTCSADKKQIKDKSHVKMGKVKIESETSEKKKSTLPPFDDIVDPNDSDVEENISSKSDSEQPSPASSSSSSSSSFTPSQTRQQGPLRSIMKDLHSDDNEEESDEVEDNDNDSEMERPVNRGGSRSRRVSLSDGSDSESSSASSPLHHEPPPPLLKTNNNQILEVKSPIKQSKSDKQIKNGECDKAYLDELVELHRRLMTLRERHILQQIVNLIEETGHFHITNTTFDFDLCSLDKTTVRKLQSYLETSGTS
S100A4 inh HTS = blocks human S100A4 binding to myosin IIA peptide. P26447. S100A4/TAMRA-MyoIIA peptide fluorescence polarization. inhibition, % at 10.7 µM. hit rate 0.14% among 360,000;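 active = mean inhibition of at least 70% across replicates, with every replicate also reaching that level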
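Material: S100A4 monomer (human). Medium: Calcium-containing HEPES buffer, pH 7.2. Probe or stimulus: labelled myosin peptide probe, 5 nM. Compound dosing: one concentration per compound. Timing: polarization read 5 min after assay mix addition, stable 5–60 min. Benchmarks: DMSO as neutral control, TFP as positive control.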
DENV2 CPE rescue = DENV2-induced cell death inhibition; DENV2-infected cells, cytopathic effect rescue, plate reader; CPE inhibition, % at 9.99 µM; hit rate 1.7% among 350,000; AID 651640; in the data active = CPE inhibition above about 20%, passing the limit was not always enough; tested in BHK-21 cells
Numbers stand for hits; i = inactive; ? = inconclusive; nt = no result shown; ! = repeats disagree. Rows were chosen to be rich in hits. Some 2.7% of all compounds tested hit in one or more screens of this group.

SMILES | SIRT5 inh | CaV13 ICDI inh | AF4-AF9 inh | S100A4 inh HTS | DENV2 CPE rescue
Cc1ccc(-c2[nH]c3cc(C(=O)NCCCn4ccnc4)ccc3c(=O)c2O)cc1 | i | i | 57 | i | i
Cc1cc(NC(=O)c2ccc([N+](=O)[O-])cc2)n(CCC#N)n1 | i | i | i | i | 43
CC(=O)c1c(C)[nH]c(C(=O)N2CCN(c3ncccn3)CC2)c1C | 16 | i | i | i | i
CNC(=O)c1ccc(Nc2nc(-c3ccccc3)nc3ccccc23)cc1 | i | i | i | i | i
CO[C@@H]1CN(C)C(=O)c2cc(NS(=O)(=O)c3ccc(Cl)cc3)ccc2OC[C@H](C)N(C)C[C@@H]1C | i | nt | i | i | i
COc1ccc2c3c(n(C)c2c1)[C@@H](CO)NCC31CN(Cc2ccc(-c3ccccn3)cc2)C1 | i | nt | 45.0 | i | i
COc1ccc(Cc2n[nH]c(=S)n2-c2cc(C)ccc2C)cc1OC | nt | i | i | i | 96
COc1ccc(NC(=O)N(C)C[C@@H]2Oc3ccc(NS(C)(=O)=O)cc3CC(=O)N([C@H](C)CO)C[C@@H]2C)cc1 | i | nt | i | i | 33.8
C[C@@H]1CCCCO[C@H](CN(C)C(=O)Nc2ccc(F)cc2)[C@@H](C)CN([C@H](C)CO)C(=O)c2cc(NC(=O)Nc3ccc(F)cc3)ccc2O1 | 27 | nt | i | i | i
CCOc1ccccc1C(=O)NC(C(=O)N(C)c1c(N)n(Cc2ccccc2)c(=O)[nH]c1=O)C(C)C (configuration not stated) | 17 | i | i | i | i
CCCCOc1ccc(C(=O)Nc2ccc(CN3CCOCC3)cc2)cc1 | 29 | i | i | i | ?
Nc1[nH]n(-c2ccccc2)c(=O)c1N=Nc1ccc2c(c1)OCO2 | i | i | i | i | i
CC(C)(C)N(Cc1ccccc1)C(=O)c1ccc(Br)o1 | 19.4 | i | i | i | i
Cc1ccc(S(=O)(=O)Nc2ccc3c(c2)CC(=O)N([C@@H](C)CO)C[C@H](C)[C@H](CN(C)S(=O)(=O)c2cn(C)cn2)O3)cc1 | i | nt | i | i | i
COc1ccccc1NC(=O)N[C@@H]1CC[C@H](CCNS(=O)(=O)c2ccc(Cl)cc2)O[C@@H]1CO | 26.1 | nt | i | i | i
CCCOc1cccc(C(=O)Nc2ccc(CN3CCOCC3)cc2)c1 | i | i | i | i | 25
C[C@@H]1CN([C@@H](C)CO)C(=O)c2cc(NC(=O)CCCN(C)C)ccc2O[C@@H](C)CCCCO[C@@H]1CN(C)CC1CCCCC1 | i | nt | i | i | i
O=C(c1ccco1)N1CCCC(N2CCN(c3ccccc3F)CC2)C1 (configuration not stated) | i | i | i | i | i
Cc1noc(C)c1NC(=O)N(C)C[C@H]1OCCCC[C@H](C)Oc2ccc(NC(=O)NC(C)C)cc2C(=O)N([C@H](C)CO)C[C@@H]1C | i | nt | i | i | 102
C[C@H]1CN([C@@H](C)CO)C(=O)c2cc(NC(=O)c3ccncc3)ccc2O[C@H]1CN(C)S(=O)(=O)c1ccc(Cl)cc1 | i | nt | i | i | i
C[C@@H]1CCCCO[C@@H](CN(C)C(=O)c2ccncc2)[C@H](C)CN([C@@H](C)CO)C(=O)c2cc(NS(=O)(=O)c3ccc(F)cc3)ccc2O1 | i | nt | i | i | i
CN1[C@@H]2c3ccc(/C=C/c4ccccc4)c(=O)n3C[C@H]1[C@H](CO)[C@H]2C(=O)NC1Cc2ccccc2C1 | i | nt | i | i | i
O=C(NCC[C@H]1CC[C@H](NC(=O)C2CCCC2)[C@@H](CO)O1)c1ccc(F)cc1 | i | nt | i | i | 29
C[C@@H]1CCCCO[C@@H](CN(C)S(=O)(=O)c2cccs2)[C@@H](C)CN([C@@H](C)CO)C(=O)c2cc(NC(=O)c3ccncc3)ccc2O1 | i | nt | i | i | i
O=C(CCN1CCCCC1)N[C@@H]1CC[C@H](CCn2cc(-c3ccccc3)nn2)O[C@@H]1CO | i | nt | i | i | i
SMILES | SIRT5 inh | CaV13 ICDI inh | AF4-AF9 inh | S100A4 inh HTS | DENV2 CPE rescue
C[C@H](CO)N1C[C@H](C)[C@H](CN(C)C(=O)NC2CCCCC2)Oc2ccc(NC(=O)Cn3cnnn3)cc2C1=O | i | nt | i | i | 99
O=C(NCc1ccccc1C(F)(F)F)C1CC(c2ccccc2C(F)(F)F)=NO1 (configuration not stated) | nt | i | nt | nt | nt
CC(C)C(=O)Nc1ccc2c(c1)C(=O)N(C)[C@H]1CC[C@H](CC(=O)NCCCN(C)C)O[C@H]1CO2 | nt | nt | nt | nt | i
C[C@@H]1CN([C@H](C)CO)C(=O)Cc2cc(NC(=O)Nc3ccc(C(F)(F)F)cc3)ccc2O[C@H]1CN(C)Cc1ccc(C(=O)O)cc1 | i | nt | i | i | 24.2
CCN1CCN(S(=O)(=O)c2ccc(Cl)c(C(=O)N(C)C3CCCCC3)c2)CC1 | nt | i | 26 | i | i
Nc1sc(-c2ccccc2)cc1C(=O)NCCN1CCOCC1 | i | i | nt | i | 26
COCC(=O)N(C)C[C@H]1Oc2cc(C#CC(C)C)ccc2S(=O)(=O)N([C@@H](C)CO)C[C@@H]1C | nt | nt | nt | nt | i
COc1ccc(NC(=O)N(C)C[C@@H]2Oc3ncc(C#CC(C)(C)O)cc3C(=O)N([C@H](C)CO)C[C@@H]2C)cc1 | i | nt | i | 112 | i
CCC(=O)N1CC2(CN(Cc3ccccc3Cl)C2)c2c([nH]c3cc(OC)ccc23)[C@@H]1CO | i | nt | 29 | i | i
O=C(O)[C@@H]1[C@@H](CO)[C@@H]2Cn3c(ccc(-c4ccccc4F)c3=O)[C@@H]2N1Cc1ccccc1 | 18.5 | nt | i | i | i
O=C(N[C@@H]1CC[C@@H](CCNS(=O)(=O)c2ccc(F)cc2)O[C@@H]1CO)c1cccc(F)c1 | i | nt | i | i | i
COc1ccc(-c2ccc3n(c2=O)C[C@H]2[C@H](CO)[C@@H](C(=O)NC4Cc5ccccc5C4)N[C@@H]32)cc1 | i | nt | i | i | i
Clc1ccccc1OCCNc1nc(NCC2CC2)nc2ccsc12 | 23 | i | i | i | i
COc1ccc(Nc2nc(Nc3ccc(OC)cc3OC)nc(N3CCN(C)CC3)n2)c(OC)c1 | nt | i | nt | nt | nt
Cc1cc(C(=O)Nc2cccc3c2O[C@@H](CN(C)Cc2ccccc2)[C@@H](C)CN([C@H](C)CO)C3=O)n(C)n1 | i | nt | i | i | i
CC=Cc1ccc2n(c1=O)C[C@@H]1[C@@H](CO)[C@H](C(=O)NCCc3ccncc3)[C@H]2N1CCc1ccccc1 (mixture of isomers) | i | nt | i | i | i
CN(c1ccccc1)S(=O)(=O)c1cccc(NC(=O)COc2ccccc2)c1 | i | i | i | i | i
Cn1cnc(S(=O)(=O)N2[C@@H]3CNC[C@H]2C3c2ccc(-c3cccnc3)cc2)c1 (some centres not stated) | i | nt | i | i | i
C[C@H]1CN([C@@H](C)CO)C(=O)c2cc(NC(=O)C3CCCCC3)ccc2O[C@@H]1CN(C)S(C)(=O)=O | i | nt | i | i | i
CCCCCCSc1ccc([C@@H]2[C@H]3C(=O)N(CC)C(=O)[C@H]3[C@]3(C(=O)OC)CCCCN23)cc1OC | i | i | 48 | i | ?
Cc1cccc(S(=O)(=O)N2C[C@H]3[C@@H](c4ccccc42)[C@H](CO)N3C(=O)C2CC2)c1 | i | nt | i | i | i
O=C(NCCN1CCOCC1)c1ccccc1-c1ccccc1 | nt | i | nt | nt | nt

High-throughput results deposited in PubChem by Broad Institute.
